From ChEMBL document CHEMBL1131093, “ATP-Citrate lyase as a target for hypolipidemic intervention. 2. Synthesis and evaluation of (3R,5S)-omega-substituted-3-carboxy-3, 5-dihydroxyalkanoic acids and their gamma-lactone prodrugs as inhibitors of the enzyme in vitro and in vivo” (J Med Chem, 1998)

Biological target: T1, ATP-citrate synthase (Homo sapiens, UniProt P53396)
T1 sequence (P53396 whole entry): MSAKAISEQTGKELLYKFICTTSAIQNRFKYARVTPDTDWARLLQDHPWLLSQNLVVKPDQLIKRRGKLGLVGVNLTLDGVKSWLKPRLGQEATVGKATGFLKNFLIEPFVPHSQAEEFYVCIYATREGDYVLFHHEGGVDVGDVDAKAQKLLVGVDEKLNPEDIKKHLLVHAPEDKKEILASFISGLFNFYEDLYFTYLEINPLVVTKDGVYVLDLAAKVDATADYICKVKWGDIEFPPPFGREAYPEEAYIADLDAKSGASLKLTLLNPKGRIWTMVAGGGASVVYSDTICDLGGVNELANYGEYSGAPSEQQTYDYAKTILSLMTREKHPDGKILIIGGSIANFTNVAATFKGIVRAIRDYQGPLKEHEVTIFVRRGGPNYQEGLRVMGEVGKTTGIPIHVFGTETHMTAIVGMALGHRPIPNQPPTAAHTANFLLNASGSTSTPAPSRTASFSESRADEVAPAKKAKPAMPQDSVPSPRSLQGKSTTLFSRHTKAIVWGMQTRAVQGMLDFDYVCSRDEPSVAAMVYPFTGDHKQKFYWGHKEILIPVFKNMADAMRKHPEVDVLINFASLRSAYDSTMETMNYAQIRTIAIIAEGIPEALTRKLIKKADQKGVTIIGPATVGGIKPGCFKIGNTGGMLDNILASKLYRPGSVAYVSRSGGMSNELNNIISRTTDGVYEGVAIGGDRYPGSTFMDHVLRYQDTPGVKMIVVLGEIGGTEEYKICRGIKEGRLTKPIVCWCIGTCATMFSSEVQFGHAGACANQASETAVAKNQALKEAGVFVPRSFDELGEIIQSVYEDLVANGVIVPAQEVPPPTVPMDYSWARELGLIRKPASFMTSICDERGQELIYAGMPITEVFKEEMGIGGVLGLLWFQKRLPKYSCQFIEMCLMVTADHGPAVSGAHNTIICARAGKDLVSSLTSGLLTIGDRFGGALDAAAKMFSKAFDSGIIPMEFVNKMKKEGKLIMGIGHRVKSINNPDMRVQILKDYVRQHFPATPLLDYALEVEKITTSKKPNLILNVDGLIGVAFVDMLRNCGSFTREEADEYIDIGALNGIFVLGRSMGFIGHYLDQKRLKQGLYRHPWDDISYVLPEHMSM
Experiment: Inhibitory activity against human recombinant ATP-Citrate Lyase (ACL) enzyme
How it was run: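 Human recombinant ATP-citrate lyase was used. Lactone intermediates were hydrolysed with aqueous NaOH to the hydroxy acid before being added to the enzyme buffer mix. Potency was reported as the reversible Ki.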

| SMILES | Ki [µM] |
| --- | --- |
| O=C(O)C[C@@](O)(C[C@H](O)CCCCn1ccc2cc(Cl)ccc21)C(=O)O | 160 |
| O=C(O)C[C@](O)(C(=O)O)[C@@H](O)CCCCCCCCc1ccc(Cl)cc1Cl | 18 |
| O=C(O)C[C@@](O)(C[C@H](O)CCCCCn1ccc2ccc(Cl)cc21)C(=O)O | 41 |
| O=C(O)C[C@@](O)(C[C@H](O)CCCCCn1cc([N+](=O)[O-])c2cc(Cl)ccc21)C(=O)O | 64 |

The remaining lines, values ahead:

| Ki [µM] | SMILES |
| --- | --- |
| 0.37 | O=C(O)C[C@@](O)(C[C@H](O)CCCCCn1c(-c2ccccc2)cc2cc(Cl)ccc21)C(=O)O |
| 2.9 | O=C(O)C[C@@](O)(C[C@H](O)CCCCCn1cc(Cc2ccccc2)c2cc(Cl)ccc21)C(=O)O |
| 1.1 | O=C(O)C[C@@](O)(C[C@H](O)CCCCCCc1ccc(Cl)cc1OCc1ccccc1)C(=O)O |
| 5 | O=C(O)C[C@@](O)(C[C@H](O)CCCCCCc1ccc(Cl)cc1-c1ccc(Cl)cc1)C(=O)O |
| 9.5 | Cc1cn(CCCCC[C@@H](O)C[C@](O)(CC(=O)O)C(=O)O)c2ccc(Cl)cc12 |
| 0.22 | O=C(O)C[C@@](O)(C[C@H](O)CCCCCC1c2ccccc2-c2cc(Cl)ccc21)C(=O)O (stereo partly specified) |
| 1.8 | O=C(O)C[C@@](O)(C[C@H](O)CCCCCn1ccc2cc(Cl)cc(Cl)c21)C(=O)O |
| 11 | O=C(O)C[C@@](O)(C[C@H](O)CCCCCn1cc(-c2ccccc2)c2cc(Cl)ccc21)C(=O)O |
| 5.1 | COc1ccc(-c2cc(Cl)ccc2CCCCCC[C@@H](O)C[C@](O)(CC(=O)O)C(=O)O)cc1 |
| 2.9 | O=C(O)C[C@@](O)(C[C@H](O)CCCCCn1c2c(c3cc(Cl)ccc31)CCCC2)C(=O)O |
| 2.7 | Cc1ccc(-c2cc(Cl)ccc2CCCCCC[C@@H](O)C[C@](O)(CC(=O)O)C(=O)O)cc1 |
| 0.34 | Cc1cn(-c2cc(Cl)ccc2CCCCCC[C@@H](O)C[C@](O)(CC(=O)O)C(=O)O)cc1C (stereo in doubt; (-)-58) |
| 3.5 | O=C(O)C[C@@](O)(C[C@H](O)CCCCCn1ccc2cc(Cl)ccc21)C(=O)O |

System: HepG2
Experiment: Inhibition of ATP levels in HepG2 cells was measured at 10 uM concentration.
Type: functional, Homo sapiens
Parameters: scale not given: the % may be the effect or the level left
How it was run: (§1)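 Compounds were applied to HepG2 cells as their γ-lactone prodrugs. De novo cholesterol synthesis, fatty acid synthesis and cellular ATP levels were each expressed as % of control. Significance was marked at p < 0.001.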

| SMILES | Control [%] |
| --- | --- |
| O=C(O)C[C@@]1(O)C[C@@H](CCCCCCc2ccc(Cl)cc2Cl)OC1=O | 97 |

System: HepG2
Experiment: Inhibition of ATP levels in HepG2 cells was measured at 3 uM concentration.
Type: functional, Homo sapiens
Parameters: scale not given: the % may be the effect or the level left
How it was run: as §1

| SMILES | Control [%] |
| --- | --- |
| O=C(O)C[C@@]1(O)C[C@@H](CCCCCCc2ccc(Cl)cc2Cl)OC1=O | 97 |

System: HepG2
Experiment: Inhibition of cholesterol synthesis in HepG2 cells was measured at 10 uM concentration.
Type: functional, Homo sapiens
Parameters: scale not given: the % may be the effect or the level left
How it was run: as §1

| SMILES | Control [%] |
| --- | --- |
| O=C(O)C[C@@]1(O)C[C@@H](CCCCCCc2ccc(Cl)cc2Cl)OC1=O | 53 |

System: HepG2
Experiment: Inhibition of cholesterol synthesis in HepG2 cells was measured at 3 uM concentration.
Type: functional, Homo sapiens
Parameters: scale not given: the % may be the effect or the level left
How it was run: as §1

| SMILES | Control [%] |
| --- | --- |
| O=C(O)C[C@@]1(O)C[C@@H](CCCCCCc2ccc(Cl)cc2Cl)OC1=O | 98 |

System: HepG2
Experiment: Inhibition of fatty acid synthesis in HepG2 cells was measured at 3 uM concentration.
Type: functional, Homo sapiens
Parameters: scale not given: the % may be the effect or the level left
How it was run: as §1

| SMILES | Control [%] |
| --- | --- |
| O=C(O)C[C@@]1(O)C[C@@H](CCCCCCc2ccc(Cl)cc2Cl)OC1=O | 114 |

System: Rattus norvegicus
Experiment: % Reduction of plasma triglyceride in the rat was measured at dose 37.5 mg/kg/d
Type: functional
How it was run: (§2)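 Male Sprague-Dawley rats were kept on a reverse 12 h light/12 h dark cycle with free access to RM1 powdered diet and water. Compound was given orally by gavage as two doses 24 h apart. Blood was drawn mid dark cycle, 4 h after the second dose, into EDTA. Plasma was separated at 1500g for 15 min. Triglyceride was measured enzymatically (GPO-PAP) and reported as % reduction from control.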

| SMILES | Reduction [%] |
| --- | --- |
| O=C(O)C[C@@]1(O)C[C@@H](CCCCCn2c3ccccc3c3cc(Cl)ccc32)OC1=O | 16 |
| O=C(O)C[C@@]1(O)C[C@@H](CCCCCC2c3ccccc3-c3cc(Cl)ccc32)OC1=O (stereo partly specified) | 5 |
| O=C(O)C[C@@]1(O)C[C@@H](CCCCCCc2ccc(Cl)cc2COc2ccccc2)OC1=O | 22 |
| O=C(O)C[C@@]1(O)C[C@@H](CCCCCCc2ccc(Cl)cc2Cl)OC1=O | 31 |

System: Rattus norvegicus
Experiment: % Reduction of plasma triglyceride in the rat was measured at dose 75 mg/kg/d
Type: functional
How it was run: as §2

| SMILES | Reduction [%] |
| --- | --- |
| O=C(O)C[C@@]1(O)C[C@@H](CCCCCn2c3ccccc3c3cc(Cl)ccc32)OC1=O | 33 |
| O=C(O)C[C@@]1(O)C[C@@H](CCCCCC2c3ccccc3-c3cc(Cl)ccc32)OC1=O (stereo partly specified) | 16 |
| O=C(O)C[C@@]1(O)C[C@@H](CCCCCCc2ccc(Cl)cc2COc2ccccc2)OC1=O | 34 |
| O=C(O)C[C@@]1(O)C[C@@H](CCCCCCc2ccc(Cl)cc2Cl)OC1=O | 56 |

System: HepG2
Experiment: Inhibition of fatty acid synthesis in HepG2 cells was measured at 10 uM concentration.
Type: functional, Homo sapiens
Parameters: scale not given: the % may be the effect or the level left
How it was run: as §1

| SMILES | Control [%] |
| --- | --- |
| O=C(O)C[C@@]1(O)C[C@@H](CCCCCCc2ccc(Cl)cc2Cl)OC1=O | 74 |
